Measured values: ChEMBL document CHEMBL3871279, “Bioactive Formylated Flavonoids from Eugenia rigida: Isolation, Synthesis, and X-ray Crystallography” (J Nat Prod, 2016)
pIC50: −log10 of the molar value. In brackets after ≈: the same amount, converted by molar mass. Several values for one entry are separate records, joined by “and”; a condition that tells them apart may be missing. Equal values may be shown once.

Key:
Nakaseomyces glabratus [1] = assay: Fungicidal activity against Candida glabrata ATCC 90030 after 46 to 50 hrs by broth microdilution method; type: functional
Procedure, shortened: (§1)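 Fungicidal end point from the broth microdilution plates (20% DMSO–saline serial dilutions, duplicate wells, OD630-corrected inocula, amphotericin B control). 5 μL from each clear well transferred to agar and incubated. MFC is the lowest test concentration allowing no growth on agar.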

Pichia kudriavzevii [2] = assay: Fungicidal activity against Candida krusei ATCC 6258 after 46 to 50 hrs by broth microdilution method; type: functional; procedure, shortened: as §1
Cryptococcus neoformans [3] = assay: Antimicrobial activity against Cryptococcus neoformans ATCC 90113 after 70 to 74 hrs by broth microdilution method; type: functional
Procedure, shortened: (§2)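 Modified CLSI broth microdilution. Samples serially diluted in 20% DMSO–saline and plated in duplicate. Inocula set by correcting OD630 of suspensions in incubation broth to final target inocula. Amphotericin B drug control. Plates read before and after incubation at 530 nm, or at 544ex/590em for A. fumigatus. IC50 is the concentration giving 50% growth relative to controls. MIC is the lowest concentration allowing no growth.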

Candida albicans [4] = assay: Fungicidal activity against Candida albicans ATCC 90028 after 46 to 50 hrs by broth microdilution method; type: functional; procedure, shortened: as §1
Nakaseomyces glabratus [5] = assay: Antimicrobial activity against Candida glabrata ATCC 90030 after 46 to 50 hrs by broth microdilution method; type: functional; procedure, shortened: as §2
Cryptococcus neoformans [6] = assay: Fungicidal activity against Cryptococcus neoformans ATCC 90113 after 70 to 74 hrs by broth microdilution method; type: functional; procedure, shortened: as §1
Aspergillus fumigatus [7] = assay: Fungicidal activity against Aspergillus fumigatus ATCC 204305 after 46 to 50 hrs by broth microdilution method; type: functional; procedure, shortened: as §1
Pichia kudriavzevii [8] = assay: Antimicrobial activity against Candida krusei ATCC 6258 after 46 to 50 hrs by broth microdilution method; type: functional; procedure, shortened: as §2
Aspergillus fumigatus [9] = assay: Antimicrobial activity against Aspergillus fumigatus ATCC 204305 after 46 to 50 hrs by broth microdilution method; type: functional; procedure, shortened: as §2
Staphylococcus aureus [10] = assay: microbe, parasite or virus in culture; conditions: ATCC 33591
Staphylococcus aureus [11] = assay: microbe, parasite or virus in culture; conditions: ATCC 29213
Staphylococcus aureus [12] = assay: Antimicrobial activity against methicillin-resistant Staphylococcus aureus ATCC 33591 by broth microdilution method; type: functional
[13] = Cytotoxicity against human HeLa cells assessed as reduction in cell viability after 48 hrs by neutral red dye-based assay; type: functional
Procedure, shortened: (§3)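 Cell lines from ATCC, seeded at 25 000 cells/well and incubated 24 h. Samples added at several concentrations, then 48 h further incubation. Viability read by modified Neutral Red uptake. IC50 taken from dose–response curves of percent decrease in viability against concentration. Doxorubicin positive control, DMSO vehicle control.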

[14] = Cytotoxicity against human SK-MEL cells assessed as reduction in cell viability after 48 hrs by neutral red dye-based assay; type: functional; procedure, shortened: as §3
[15] = Cytotoxicity against human SKOV3 cells assessed as reduction in cell viability after 48 hrs by neutral red dye-based assay; type: functional; conditions: SK-OV-3, 48 h; procedure, shortened: as §3
[16] = Cytotoxicity against African green monkey Vero cells assessed as reduction in cell viability after 48 hrs by neutral red dye-based assay; type: toxicity; conditions: African green monkey (Chlorocebus sabaeus); procedure, shortened: as §3
[17] = Cytotoxicity against human BT549 cells assessed as reduction in cell viability after 48 hrs by neutral red dye-based assay; type: functional; conditions: BT-549, 48 h; procedure, shortened: as §3
[18] = Cytotoxicity against human KB cells assessed as reduction in cell viability after 48 hrs by neutral red dye-based assay; type: functional; procedure, shortened: as §3
[19] = Cytotoxicity against pig LLC-PK1 cells assessed as reduction in cell viability after 48 hrs by neutral red dye-based assay; type: toxicity; conditions: pig (Sus scrofa); procedure, shortened: as §3
Staphylococcus aureus [20] = assay: Antimicrobial activity against Staphylococcus aureus ATCC 29213 by broth microdilution method; type: functional
Candida albicans [21] = assay: Antimicrobial activity against Candida albicans ATCC 90028 after 46 to 50 hrs by broth microdilution method; type: functional; procedure, shortened: as §2
[22] = Nakaseomyces glabratus, ATCC 90030

SMILES: C[C@@H]1[C@H](O)[C@@H](C)/C=C/C=C/C=C/C=C/C=C/C=C/C=C/[C@H](O[C@@H]2O[C@H](C)[C@@H](O)[C@H](N)[C@@H]2O)C[C@@H]2O[C@](O)(C[C@@H](O)C[C@@H](O)[C@H](O)CC[C@@H](O)C[C@@H](O)CC(=O)O[C@H]1C)C[C@H](O)[C@H]2C(=O)O [AMPHOTERICIN B]
- MFC (Nakaseomyces glabratus [1]): 0.7 µM (≈ 0.647 µg/mL)
- MFC (Pichia kudriavzevii [2]): 1.4 µM (≈ 1.29 µg/mL)
- pIC50 (Cryptococcus neoformans [3]): 6.70
- MIC (Cryptococcus neoformans [3]): 0.3 µM (≈ 0.277 µg/mL)
- MFC (Candida albicans [4]): 0.7 µM (≈ 0.647 µg/mL)
- pIC50 (Nakaseomyces glabratus [5]; [22]): 6.70
- MIC (Nakaseomyces glabratus [5]; [22]): 0.7 µM (≈ 0.647 µg/mL)
- MFC (Cryptococcus neoformans [6]): 0.3 µM (≈ 0.277 µg/mL)
- MFC (Aspergillus fumigatus [7]): 5.4 µM (≈ 4.99 µg/mL)
- pIC50 (Pichia kudriavzevii [8]): 6.22
- MIC (Pichia kudriavzevii [8]): 1.3 µM (≈ 1.2 µg/mL)
- pIC50 (Aspergillus fumigatus [9]): 5.85
- MIC (Aspergillus fumigatus [9]): 2.7 µM (≈ 2.5 µg/mL)

SMILES: O=C(O)c1cn(C2CC2)c2cc(N3CCNCC3)c(F)cc2c1=O [CIPROFLOXACIN]
- MBC (Staphylococcus aureus [10]): 3 µM (≈ 0.994 µg/mL)
- MBC (Staphylococcus aureus [11]): 1.5 µM (≈ 0.497 µg/mL)
- pIC50 (Staphylococcus aureus [12]): 6.70

SMILES: O=Cc1c(O)cc(O)c2c1O[C@H](c1ccccc1)CC2=O
- pIC50 [13]: < 5.00
- pIC50 (Cryptococcus neoformans [3]): 4.35
- MIC (Cryptococcus neoformans [3]): 70.4 µM (≈ 20 µg/mL)
- pIC50 [14]: < 5.00
- pIC50 [15]: < 5.00
- IC50 at 48 h [16]: > 10 µM
- pIC50 [17]: < 5.00
- pIC50 [18]: < 5.00
- pIC50 (Nakaseomyces glabratus [5]; [22]): 5.13
- MIC (Nakaseomyces glabratus [5]; [22]): 35.2 µM (≈ 10 µg/mL)
- MFC (Cryptococcus neoformans [6]): 70.4 µM (≈ 20 µg/mL)
- IC50 at 48 h [19]: > 10 µM
- pIC50 (Pichia kudriavzevii [8]): 4.52

SMILES: O=Cc1c(O)cc2c(c1O)C(=O)C[C@H](c1ccccc1)O2
- MFC (Nakaseomyces glabratus [1]): 70.4 µM (≈ 20 µg/mL)
- pIC50 [13]: < 5.00
- pIC50 (Cryptococcus neoformans [3]): 4.21
- pIC50 [14]: < 5.00
- pIC50 [15]: < 5.00
- IC50 at 48 h [16]: > 10 µM
- pIC50 [17]: < 5.00
- pIC50 [18]: < 5.00
- pIC50 (Nakaseomyces glabratus [5]; [22]): 4.90
- MIC (Nakaseomyces glabratus [5]; [22]): 70.4 µM (≈ 20 µg/mL)
- IC50 at 48 h [19]: > 10 µM

SMILES: O=C1CC(c2ccccc2)Oc2cc(O)cc(O)c21 (racemic)
- pIC50 [13]: < 5.00
- pIC50 (Cryptococcus neoformans [3]): 4.54
- MIC (Cryptococcus neoformans [3]): 78.1 µM (≈ 20 µg/mL)
- pIC50 [14]: < 5.00
- pIC50 [15]: < 5.00
- IC50 at 48 h [16]: > 10 µM
- pIC50 [17]: < 5.00
- pIC50 [18]: < 5.00
- pIC50 (Nakaseomyces glabratus [5]; [22]): 4.37
- IC50 at 48 h [19]: > 10 µM
- pIC50 (Pichia kudriavzevii [8]): 4.18

SMILES: O=Cc1c(O)cc2c(c1O)C(=O)C[C@@H](c1ccccc1)O2
- MFC (Nakaseomyces glabratus [1]): 70.4 µM (≈ 20 µg/mL)
- pIC50 [13]: < 5.00
- pIC50 (Cryptococcus neoformans [3]): 4.20
- MIC (Cryptococcus neoformans [3]): 70.4 µM (≈ 20 µg/mL)
- pIC50 [14]: < 5.00
- pIC50 [15]: < 5.00
- IC50 at 48 h [16]: > 10 µM
- pIC50 [17]: < 5.00
- pIC50 [18]: < 5.00
- pIC50 (Nakaseomyces glabratus [5]; [22]): 5.17
- MIC (Nakaseomyces glabratus [5]; [22]): 35.2 µM (≈ 10 µg/mL)
- IC50 at 48 h [19]: > 10 µM
- pIC50 (Pichia kudriavzevii [8]): 4.48

SMILES: O=Cc1c(O)cc(O)c(C(=O)CCc2ccccc2)c1O
- pIC50 [13]: < 5.00
- pIC50 (Cryptococcus neoformans [3]): 4.98
- MIC (Cryptococcus neoformans [3]): 17.4 µM (≈ 4.98 µg/mL)
- pIC50 [14]: < 5.00
- pIC50 [15]: < 5.00
- IC50 at 48 h [16]: > 10 µM
- pIC50 [17]: < 5.00
- pIC50 [18]: < 5.00
- pIC50 (Nakaseomyces glabratus [5]; [22]): 4.95
- MIC (Nakaseomyces glabratus [5]; [22]): 69.9 µM (≈ 20 µg/mL)
- MFC (Cryptococcus neoformans [6]): 17.4 µM (≈ 4.98 µg/mL)
- pIC50 (Staphylococcus aureus [12]): 4.44
- pIC50 (Staphylococcus aureus [20]): 4.76
- IC50 at 48 h [19]: > 10 µM

SMILES: O=Cc1c(O)cc(O)c2c1O[C@@H](c1ccccc1)CC2=O
- MFC (Nakaseomyces glabratus [1]): 70.4 µM (≈ 20 µg/mL)
- pIC50 [13]: < 5.00
- pIC50 (Cryptococcus neoformans [3]): 4.71
- pIC50 [14]: < 5.00
- pIC50 [15]: < 5.00
- IC50 at 48 h [16]: > 10 µM
- pIC50 [17]: < 5.00
- pIC50 [18]: < 5.00
- pIC50 (Nakaseomyces glabratus [5]; [22]): 5.14
- MIC (Nakaseomyces glabratus [5]; [22]): 35.2 µM (≈ 10 µg/mL)
- IC50 at 48 h [19]: > 10 µM
- pIC50 (Pichia kudriavzevii [8]): 4.39

SMILES: O=Cc1c(O)cc(O)c(C(=O)/C=C/c2ccccc2)c1O
- MFC (Nakaseomyces glabratus [1]): 70.4 µM (≈ 20 µg/mL)
- pIC50 [13]: < 5.00
- pIC50 (Cryptococcus neoformans [3]): 4.61
- MIC (Cryptococcus neoformans [3]): 70.4 µM (≈ 20 µg/mL)
- pIC50 [14]: < 5.00
- pIC50 [15]: < 5.00
- IC50 at 48 h [16]: > 10 µM
- pIC50 [17]: < 5.00
- pIC50 (Candida albicans [21]): 4.16
- pIC50 [18]: < 5.00
- pIC50 (Nakaseomyces glabratus [5]): 5.00 and 4.45
- MFC (Cryptococcus neoformans [6]): 70.4 µM (≈ 20 µg/mL)
- IC50 at 48 h [19]: > 10 µM
- pIC50 (Pichia kudriavzevii [8]): 4.47

SMILES: O=Cc1c(O)cc2oc(-c3ccccc3)cc(=O)c2c1O
- pIC50 [13]: < 5.00
- pIC50 [14]: < 5.00
- pIC50 [15]: < 5.00
- IC50 at 48 h [16]: > 10 µM
- pIC50 [17]: < 5.00
- pIC50 [18]: < 5.00
- pIC50 (Nakaseomyces glabratus [5]; [22]): 4.97
- IC50 at 48 h [19]: > 10 µM

SMILES: COc1cccc2c1C(=O)c1c(O)c3c(c(O)c1C2=O)C[C@@](O)(C(=O)CO)C[C@@H]3O[C@H]1C[C@H](N)[C@H](O)[C@H](C)O1 [DOXORUBICIN]
- pIC50 [13]: 5.40
- pIC50 [14]: 5.82
- pIC50 [15]: 5.59
- IC50 at 48 h [16]: > 10 µM
- pIC50 [17]: 5.44
- pIC50 [18]: 5.42
- IC50 at 48 h [19]: 17 µM
